Measurements reported in ChEMBL document CHEMBL1148824, “Quinazolinone derivatives as orally available ghrelin receptor antagonists for the treatment of diabetes and obesity” (J Med Chem, 2007).
≈ marks a conversion by molar mass, not a printed value.

Key:
[1] = molecular target: T1, Growth hormone secretagogue receptor type 1 (Homo sapiens, UniProt Q92847); assay: Antagonist activity at human recombinant GHSR1a expressed in HEK293F cells by [35S]GTP-gamma-S binding assay; type: functional, cell-based
T1 sequence (Q92847 whole entry): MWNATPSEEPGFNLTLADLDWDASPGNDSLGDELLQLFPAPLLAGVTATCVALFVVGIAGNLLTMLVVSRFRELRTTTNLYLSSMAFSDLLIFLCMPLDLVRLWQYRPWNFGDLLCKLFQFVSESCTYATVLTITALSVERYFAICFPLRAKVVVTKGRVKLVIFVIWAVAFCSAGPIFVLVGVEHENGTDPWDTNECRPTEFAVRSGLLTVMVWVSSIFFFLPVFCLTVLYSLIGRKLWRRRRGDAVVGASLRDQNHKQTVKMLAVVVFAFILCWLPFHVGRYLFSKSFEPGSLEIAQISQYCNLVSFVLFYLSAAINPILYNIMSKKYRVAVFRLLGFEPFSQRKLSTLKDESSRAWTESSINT
Method in brief: (§1)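 Functional read-out as GTPγS binding to membranes from HEK293F cells overexpressing recombinant GHS-R1a; values are the mean of at least two replicates.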

[2] = Cmax in Wistar rat at 3 mg/kg, po; type: ADME, organism-based; set-up: dose 3 mg/kg, route oral; conditions: in vivo
Method in brief: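 Wistar rat pharmacokinetic screen; single oral dose of 3 mg/kg in PEG400/methanesulfonic acid (80:20) vehicle; plasma exposure measured.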

Ghrelin receptor = Ghrelin receptor (Ovis aries, UniProt Q8MHZ5); assay: Displacement of [125I]ghrelin from ovine recombinant GHSR1a expressed in HEK293F cells after 6 hrs by scintillation proximity assay; type: cell-based
Ghrelin receptor, sequence (Q8MHZ5 whole entry): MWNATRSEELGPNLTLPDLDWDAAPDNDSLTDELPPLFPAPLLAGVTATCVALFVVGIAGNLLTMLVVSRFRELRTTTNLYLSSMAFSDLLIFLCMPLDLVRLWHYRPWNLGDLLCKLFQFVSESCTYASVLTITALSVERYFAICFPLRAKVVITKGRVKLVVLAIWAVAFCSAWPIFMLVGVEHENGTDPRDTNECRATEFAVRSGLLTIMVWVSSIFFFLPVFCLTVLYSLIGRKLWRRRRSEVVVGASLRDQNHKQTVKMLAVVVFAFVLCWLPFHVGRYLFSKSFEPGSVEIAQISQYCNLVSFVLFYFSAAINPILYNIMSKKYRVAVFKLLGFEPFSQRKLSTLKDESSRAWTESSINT

[3] = molecular target: T1, Growth hormone secretagogue receptor type 1; assay: Agonist activity at human recombinant GHSR1a expressed in HEK293F cells assessed as stimulation of [35S]GTP-gamma-S binding relative to ghrelin; type: functional, cell-based; method in brief: as §1
Mus musculus = assay: Increase in food intake in DIO C57BL/6 mouse at 30 mg/kg, after 5 hrs relative to control; type: functional
[4] = Cmax in po dosed DIO C57BL/6 mouse after 5 hrs; type: ADME, organism-based; set-up: route oral; conditions: in vivo
Brain = assay: Drug level in po dosed DIO C57BL/6 mouse brain after 5 hrs relative to plasma concentration; type: ADME, organism-based
[5] = Aqueous solubility at pH 7.2; type: physicochemical
[6] = molecular target: T2, 5-hydroxytryptamine receptor 2C (Homo sapiens, UniProt P28335); assay: Displacement of […] from 5HT2c receptor
T2 sequence (P28335 whole entry): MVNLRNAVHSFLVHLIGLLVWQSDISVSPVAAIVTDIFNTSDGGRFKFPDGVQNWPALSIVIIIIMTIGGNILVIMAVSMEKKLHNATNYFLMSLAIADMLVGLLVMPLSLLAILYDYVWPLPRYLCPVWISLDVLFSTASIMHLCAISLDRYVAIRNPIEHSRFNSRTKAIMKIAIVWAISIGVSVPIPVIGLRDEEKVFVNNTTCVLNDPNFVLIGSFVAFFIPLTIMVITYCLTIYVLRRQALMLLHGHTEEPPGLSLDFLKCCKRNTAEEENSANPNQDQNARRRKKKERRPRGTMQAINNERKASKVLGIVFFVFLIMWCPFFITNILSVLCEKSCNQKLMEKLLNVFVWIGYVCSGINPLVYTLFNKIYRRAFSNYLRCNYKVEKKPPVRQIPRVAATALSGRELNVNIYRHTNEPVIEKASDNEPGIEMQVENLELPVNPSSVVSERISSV

Cytochrome P450 2D6 = Cytochrome P450 2D6 (Homo sapiens, UniProt P10635); assay: Inhibition of CYP2D6; type: ADME
Cytochrome P450 2D6, sequence (P10635 whole entry): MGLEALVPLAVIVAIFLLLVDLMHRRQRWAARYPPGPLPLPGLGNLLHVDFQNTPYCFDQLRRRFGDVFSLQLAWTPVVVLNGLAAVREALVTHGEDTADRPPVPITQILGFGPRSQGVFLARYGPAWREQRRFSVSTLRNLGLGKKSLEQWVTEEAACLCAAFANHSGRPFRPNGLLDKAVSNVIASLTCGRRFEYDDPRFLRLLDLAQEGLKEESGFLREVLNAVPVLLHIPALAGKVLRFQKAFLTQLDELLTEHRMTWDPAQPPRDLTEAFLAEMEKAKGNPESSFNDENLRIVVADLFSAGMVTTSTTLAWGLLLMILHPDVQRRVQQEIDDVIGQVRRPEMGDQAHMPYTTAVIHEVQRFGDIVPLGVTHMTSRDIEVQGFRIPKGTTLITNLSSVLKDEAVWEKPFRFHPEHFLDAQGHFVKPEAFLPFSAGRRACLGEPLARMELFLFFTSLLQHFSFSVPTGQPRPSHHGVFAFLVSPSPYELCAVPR

Rattus norvegicus = assay: Decrease in blood glucose level in DIO Wistar rat using at 10 mg/kg after 5 hrs by IPGTT test relative to control; type: functional; set-up: scale not given: the % may be the effect or the level left

| SMILES | Kb [1] [µM] | Cmax [2] [nM] | Ki (Ghrelin receptor) [µM] | E/Emax [3] [%] | also measured |
| --- | --- | --- | --- | --- | --- |
| Cc1ccccc1-c1nc2ccc(-c3ccc(Cl)cc3)cc2c(=O)n1CC1CCCN(CCF)C1 (configuration not stated) | 0.014 | 100 | 0.016 | -9 | – |
| CCN1CCC[C@H](Cn2c(C(C)C)nc3ccc(-c4ccc(F)cc4)cc3c2=O)C1 | – | – | 0.04 | – | – |
| CC(C)N1CCCC(Cn2c(-c3ccc(OCCO)cc3F)nc3ccc(Oc4ccc(F)cc4)cc3c2=O)C1 (racemic) | – | – | – | – | Activity (Mus musculus): 4%; Cmax [4]: 5700 nM; Drug uptake (Brain): < 0.001% |
| CC(C)c1nc2ccc(-c3ccc(Cl)cc3)cc2c(=O)n1C[C@H]1CCCN(C(C)C)C1 | 0.077 | 290 | 0.045 | 0 | solubility [5]: 60 µM (≈ 26.3 µg/mL); Ki [6]: > 1 µM; IC50 (Cytochrome P450 2D6): 6.3 µM |
| COCCN1CCCC(Cn2c(-c3ccccc3C)nc3ccc(-c4ccc(Cl)cc4)cc3c2=O)C1 (configuration not stated) | 0.0064 | 140 | 0.004 | -20 | – |
| Cc1nc2ccc(-c3ccc(Cl)cc3)cc2c(=O)n1C[C@H]1CCCN(C(C)C)C1 | – | – | 0.11 | 0 | solubility [5]: 125 µM (≈ 51.2 µg/mL); Ki [6]: > 1 µM; IC50 (Cytochrome P450 2D6): 9.6 µM |
| CCN1CCC[C@@H](Cn2c(-c3ccc(C(F)(F)F)cc3)nc3ccc(-c4ccc(Cl)cc4)cc3c2=O)C1 | – | – | 0.24 | – | – |
| CC(C)N1CCC[C@H](Cn2cnc3ccc(Oc4ccc(F)cc4)cc3c2=O)C1 | 0.045 | – | 0.018 | 2 | solubility [5]: 450 µM (≈ 178 µg/mL); Ki [6]: > 1 µM; IC50 (Cytochrome P450 2D6): 21 µM |
| Cc1ccccc1-c1nc2ccc(Oc3ccc(F)cc3)cc2c(=O)n1C[C@H]1CCCN(C(C)C)C1 (stereo in doubt; (S)-35) | – | – | 0.0009 | – | – |
| CCN1CCC[C@H](Cn2c(-c3ccccc3C)nc3ccc(OC(F)(F)F)cc3c2=O)C1 | – | – | 0.016 | – | – |
| Cc1ccccc1-c1nc2ccc(Oc3ccc(F)cc3)cc2c(=O)n1C[C@@H]1CCCN(C(C)C)C1 | – | – | 0.047 | – | – |
| CC(C)c1nc2ccc(-c3ccccc3Cl)cc2c(=O)n1C[C@H]1CCCN(C(C)C)C1 | – | – | 0.127 | – | – |
| CCN1CCC[C@@H](Cn2c(-c3ccccc3C)nc3ccc(OC(F)(F)F)cc3c2=O)C1 | – | – | 0.095 | – | – |
| CCCCN(C)c1ccc2nc(-c3ccccc3OC)n(CC3CCCNC3)c(=O)c2c1 (configuration not stated) | – | – | 0.036 | – | – |
| Cc1ccccc1-c1nc2ccc(Oc3ccc(F)cc3)cc2c(=O)n1CC1CCCN(C(C)C)C1 (configuration not stated) | 0.00097 | 310 | 0.00047 | 23 | – |
| CCN1CCC=C(Cn2c(-c3ccccc3C)nc3ccc(-c4ccc(Cl)cc4)cc3c2=O)C1 | 0.036 | 30 | 0.026 | -18 | – |
| Cc1ccccc1-c1nc2ccc(-c3ccc(Cl)cc3)cc2c(=O)n1CC1CCCN(C(C)C)C1 (configuration not stated) | – | 150 | – | – | – |
| CCN1CCCC(Cn2c(-c3ccccc3OC)nc3ccc(OC)cc3c2=O)C1 (configuration not stated) | – | – | 0.91 | – | – |
| CC(C)c1nc2ccc(Oc3ccc(F)cc3)cc2c(=O)n1C[C@H]1CCCN(C(C)C)C1 | 0.0076 | 210 | 0.004 | -5 | solubility [5]: 100 µM (≈ 43.8 µg/mL); Ki [6]: > 1 µM; IC50 (Cytochrome P450 2D6): 7.2 µM |

| SMILES | Kb [1] [µM] | Cmax [2] [nM] | Ki (Ghrelin receptor) [µM] | E/Emax [3] [%] | also measured |
| --- | --- | --- | --- | --- | --- |
| Cc1ccccc1-c1nc2ccc(-c3ccc(Cl)cc3)cc2c(=O)n1CC1CCCN(CC(F)(F)F)C1 (configuration not stated) | – | 170 | 2 | – | – |
| CC(C)c1nc2ccc(-c3ccccc3Cl)cc2c(=O)n1C[C@@H]1CCCN(C(C)C)C1 | – | – | 1.8 | – | – |
| Cc1ccccc1-c1nc2ccc(Oc3ccc(F)cc3)cc2c(=O)n1C[C@H]1CCCN(C(C)C)C1 (stereo in doubt; 36) [listing 1 of 2 here] | – | 90 | 0.00086 | – | solubility [5]: 250 µM (≈ 121 µg/mL); Ki [6]: > 1 µM; IC50 (Cytochrome P450 2D6): 0.09 µM; Activity (Mus musculus): -7%; Cmax [4]: 3100 nM; Drug uptake (Brain): 1%; Activity (Rattus norvegicus): -19% |
| CCN1CCC[C@H](Cn2c(-c3ccc(C(F)(F)F)cc3)nc3ccc(-c4ccc(Cl)cc4)cc3c2=O)C1 | – | – | 0.016 | – | – |
| CCN1CCCC(Cn2c(-c3ccccc3C)nc3ccc(OC(F)(F)F)cc3c2=O)C1 (configuration not stated) | 0.045 | 240 | 0.024 | 4 | – |
| Cc1ccccc1-c1nc2ccc(-c3ccc(Cl)cc3)cc2c(=O)n1CC1CCCN(C2CCC2)C1 (configuration not stated) | 0.0027 | 220 | 0.0025 | -20 | – |
| Cc1ccccc1-c1nc2ccccc2c(=O)n1CC1CCCN(C(C)C)C1 (configuration not stated) | – | – | 1.2 | – | – |
| CC(C)N1CCC[C@H](Cn2cnc3ccc(-c4ccc(Cl)cc4)cc3c2=O)C1 | – | 200 | 0.44 | – | Ki [6]: > 1 µM; IC50 (Cytochrome P450 2D6): 0.2 µM |
| CCN1CCCC(Cn2c(-c3ccccc3OC)nc3cc(-c4ccc(Cl)cc4)ccc3c2=O)C1 (configuration not stated) | – | – | > 10 | – | – |
| Cc1ccccc1-c1nc2ccc(-c3ccc(Cl)cc3)cc2c(=O)n1CC1CN(C(C)C)CCO1 (configuration not stated) | – | – | 0.19 | – | – |
| Cc1ccccc1-c1nc2ccc(-c3ccc(Cl)cc3)cc2c(=O)n1CC1CCCNC1 (configuration not stated) | 0.013 | 20 | 0.007 | 12 | – |
| CCN1CCC[C@@H](Cn2c(C(C)C)nc3ccc(-c4ccc(F)cc4)cc3c2=O)C1 | – | – | 5.7 | – | – |
| CCN1CCC[C@@H](Cn2c(-c3ccccc3C)nc3ccc(-c4ccc(Cl)cc4)cc3c2=O)C1 | 0.25 | – | 0.071 | 10 | – |
| CCN1CCCC(Cn2c(-c3ccccc3C)nc3ccc(-c4ccc(Cl)cc4)cc3c2=O)C1 (configuration not stated) [listing 1 of 2 here] | 0.0032 | – | – | 12 | – |
| Cc1ccccc1-c1nc2ccc(Oc3ccc(F)cc3)cc2c(=O)n1C[C@H]1CCCN(C(C)C)C1 (stereo in doubt; 36) [listing 2 of 2 here] | 0.00019 | – | – | 22 | – |
| CCN1CCCC(CCn2c(-c3ccccc3OC)nc3ccc(-c4ccc(Cl)cc4)cc3c2=O)C1 (configuration not stated) | – | – | > 10 | – | – |
| Cc1ccccc1-c1nc2ccc(-c3ccc(Cl)cc3)cc2c(=O)n1CC1CCCN(CCC(F)(F)F)C1 (configuration not stated) | – | – | 0.25 | – | – |
| CCN1CCCC(Cn2c(-c3ccccc3C)nc3ccc(-c4ccc(Cl)cc4)cc3c2=O)C1 (configuration not stated) [listing 2 of 2 here] | – | 120 | 0.0018 | – | – |
| Cc1ccccc1-c1nc2ccc(Oc3ccc(F)cc3)cc2c(=O)n1CC1CCCNC1 (configuration not stated) | – | 40 | 0.0009 | 92 | EC50 [3]: 0.0065 µM |
